Test results reported in ChEMBL document CHEMBL3351240, “Antinociceptive properties of physalins from Physalis angulata” (J Nat Prod, 2014).
Calls of active or inactive are those of the source.

Legend:
[1] = tested on: Mus musculus; assay: Reduction in TNFalpha level in Swiss Webster mouse 2 mg/kg, ip dosed 40 mins before CFA injection and measured 3 hrs post CFA stimulus by ELISA method; type: functional, organism-based; set-up: dose 2 mg/kg; settings: at 2 mg/kg
In short: (§1)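 Mice dosed ip (dexamethasone in 10% ethanol in saline) 40 min before intraplantar CFA; paw skin removed under terminal halothane anesthesia, homogenized 100 mg/mL in PBS with 0.4 M NaCl, 0.05% Tween 20 and protease inhibitors, centrifuged 3000g 10 min, supernatant frozen −70 °C; cytokine by ELISA as pg/mL. n = 6; two-way ANOVA with Bonferroni.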

[2] = tested on: Mus musculus; assay: Antiinflammatory activity in Swiss Webster mouse assessed as reduction in paw edema at 2 mg/kg, ip dosed 40 mins before CFA injection and measured 2 to 6 hrs post CFA stimulus; type: functional, organism-based; set-up: dose 2 mg/kg
In short: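 Male Swiss Webster mice given drug ip (dexamethasone in 10% ethanol in saline) 40 min before intraplantar CFA (20 μL). Paw volume by plethysmometer before and after CFA, at 2, 4, 6 h; expressed as percent increase in paw volume. Mean ± SEM, n = 6; two-way ANOVA with Bonferroni.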

[3] = tested on: Mus musculus; assay: Antiinflammatory activity in Swiss Webster mouse assessed as reduction in hyperalgesia at 2 mg/kg, ip dosed 40 mins before CFA injection and measured 2 to 6 hrs post CFA stimulus; type: functional, organism-based; set-up: dose 2 mg/kg
In short: (§2)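 Male Swiss Webster mice (22−28 g) given drug ip (dexamethasone in 10% ethanol in saline) 40 min before 20 μL CFA (1 mg/mL heat-killed M. tuberculosis in paraffin oil/mannide monooleate) sc into right hind paw plantar region. Mechanical threshold by von Frey filaments, up−down method, at 2, 4, 6 h. Mean ± SEM, n = 6; two-way ANOVA with Bonferroni.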

[4] = tested on: Mus musculus; assay: Reduction in IL1-beta level in Swiss Webster mouse 2 mg/kg, ip dosed 40 mins before CFA injection and measured 3 hrs post CFA stimulus by ELISA method; type: functional, organism-based; set-up: dose 2 mg/kg; settings: at 2 mg/kg; in short: as §1
[5] = tested on: Mus musculus; assay: Antinociceptive activity in Swiss Webster mouse assessed as inhibition of acetic acid-induced abdominal constrictions at 25 to 100 mg/kg, ip dosed 40 mins before acetic acid injection; type: functional, organism-based; settings: Abdomen
In short: (§3)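 Male Swiss Webster mice dosed ip (5% DMSO in saline vehicle) 40 min before ip acetic acid 0.8% v/v, 10 mL/kg; writhes (abdominal contraction with hind-limb stretching) counted over 0−30 min; mean writhing score, n = 10 per group; ANOVA with Tukey.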

[6] = tested on: Mus musculus; assay: Antiinflammatory activity in Swiss Webster mouse assessed as reduction in hyperalgesia at 100 mg/kg, ip dosed 40 mins before CFA injection and measured 2 to 6 hrs post CFA stimulus; type: functional, organism-based; set-up: dose 100 mg/kg
In short: as §2, with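 “ip in 5% DMSO/saline” for “ip”, “ethanol/saline)” for “ethanol in saline)”, “4 and” for “4,”, “h;” for “h. Mean ± SEM,”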

[7] = tested on: Mus musculus; assay: Antiinflammatory activity in Swiss Webster mouse assessed as reduction in paw edema at 100 mg/kg, ip dosed 40 mins before CFA injection and measured 2 to 6 hrs post CFA stimulus; type: functional, organism-based; set-up: dose 100 mg/kg
In short: (§4)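 Male Swiss Webster mice, ip pretreatment in 5% DMSO/saline 40 min before intraplantar CFA (20 μL, 1 mg/mL heat-killed M. tuberculosis). Paw volume measured by plethysmometer before and 2, 4, 6 h after CFA; edema expressed as percent increase in paw volume; n = 6 mice/group; two-way ANOVA with Bonferroni.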

[8] = tested on: Mus musculus; assay: CNS toxicity in Swiss Webster mouse assessed as effect on motor performance at 100 mg/kg, ip after 40 mins by open field test; type: organism-based; set-up: dose 100 mg/kg, route intraperitoneal; settings: in vivo
In short: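 Open-field test 40 min after ip dosing: mice placed singly in 40 × 60 × 50 cm box with 12 floor squares; squares crossed with all four paws counted over 3 min; n = 6; one-way ANOVA with Tukey.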

[9] = tested on: Mus musculus; assay: Antinociceptive activity in Swiss Webster mouse assessed as increase in reaction time at 100 mg/kg, ip measured after 3 hrs by tail flick test; type: functional, organism-based; set-up: dose 100 mg/kg
In short: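 Mice habituated to restraint cylinder 20 min/day for 5 days; distal 2 cm of tail immersed in 48 ± 0.5 °C water; tail withdrawal latency measured before and after ip dosing (5% DMSO/saline vehicle); 10 s cutoff; n = 6; two-way ANOVA with Bonferroni.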

[10] = tested on: Mus musculus; assay: Antinociceptive activity in Swiss Webster mouse assessed as increase in latency time at 100 mg/kg, ip measured after 0.5 to 2 hrs by hot plate test; type: functional, organism-based; set-up: dose 100 mg/kg
In short: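 Hot plate held at 55 ± 1 °C; male Swiss Webster mice; reaction time to hind paw licking or jumping recorded before and after ip dosing (vehicle 5% DMSO in saline); data as difference from baseline; 10 s cutoff; n = 6; two-way ANOVA with Bonferroni.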

[11] = tested on: Mus musculus; assay: CNS toxicity in Swiss Webster mouse assessed as effect on motor performance at 100 mg/kg, ip after 40 mins by rotarod test; type: organism-based; set-up: dose 100 mg/kg, route intraperitoneal; settings: in vivo
In short: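 Rota-rod test: 3 cm bar at 8 rpm; mice pre-selected 24 h earlier by remaining on bar for two consecutive 120 s periods; placed on rod 40 min after ip dosing; time on bar recorded up to 120 s; n = 6; one-way ANOVA with Tukey.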

[12] = tested on: Mus musculus; assay: Antinociceptive activity in Swiss Webster mouse assessed as inhibition of formalin-induced late phase pain response at 50 mg/kg, ip dosed 40 mins before formalin injection; type: functional, organism-based; set-up: dose 50 mg/kg
In short: (§5)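 Mice acclimated 30 min in chamber, dosed ip 40 min before sc injection of 20 μL 2.5% formalin into dorsal hind paw; licking time of injected paw scored 0−10 min (early phase) and 10−30 min (late phase); n = 7−10; ANOVA with Tukey.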

[13] = tested on: Mus musculus; assay: Antinociceptive activity in Swiss Webster mouse assessed as inhibition of formalin-induced early phase pain response at 50 mg/kg, ip dosed 40 mins before formalin injection; type: functional, organism-based; set-up: dose 50 mg/kg; in short: as §5
[14] = tested on: Mus musculus; assay: Antiinflammatory activity in Swiss Webster mouse assessed as reduction in paw edema at 100 mg/kg, ip dosed 40 mins before CFA injection and measured 2 hrs post CFA stimulus; type: functional, organism-based; set-up: dose 100 mg/kg; in short: as §4
[15] = tested on: Mus musculus; assay: Antinociceptive activity in Swiss Webster mouse assessed as inhibition of formalin-induced late phase pain response at 25 to 100 mg/kg, ip dosed 40 mins before formalin injection; type: functional, organism-based; in short: as §5
[16] = tested on: Mus musculus; assay: Antiinflammatory activity in Swiss Webster mouse assessed as reduction in hyperalgesia at 100 mg/kg, ip dosed 40 mins before CFA injection and measured 2 hrs post CFA stimulus; type: functional, organism-based; set-up: dose 100 mg/kg
In short: as §2, with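 “ip in 5% DMSO/saline” for “ip”, “ethanol/saline)” for “ethanol in saline)”, “4 and” for “4,”, “h;” for “h. Mean ± SEM,”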

[17] = tested on: Mus musculus; assay: Antinociceptive activity in Swiss Webster mouse assessed as inhibition of formalin-induced late phase pain response at 50 to 100 mg/kg, ip dosed 40 mins before formalin injection; type: functional, organism-based; in short: as §5
[18] = tested on: Mus musculus; assay: Reduction in TNFalpha level in Swiss Webster mouse 100 mg/kg, ip dosed 40 mins before CFA injection and measured 3 hrs post CFA stimulus by ELISA method; type: functional, organism-based; set-up: dose 100 mg/kg; settings: at 100 mg/kg
In short: (§6)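 Mice dosed ip 40 min before intraplantar CFA; paw skin removed under terminal halothane anesthesia; proteins extracted at 100 mg tissue/mL PBS with 0.4 M NaCl, 0.05% Tween 20 and protease inhibitors; centrifuged 3000g for 10 min; supernatant IL-1β or TNF-α measured by ELISA as pg/mL; n = 6.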

[19] = tested on: Mus musculus; assay: Antiinflammatory activity in Swiss Webster mouse assessed as reduction in hyperalgesia at 100 mg/kg, ip dosed 40 mins before CFA injection and measured 4 to 6 hrs post CFA stimulus; type: functional, organism-based; set-up: dose 100 mg/kg
In short: as §2, with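 “ip in 5% DMSO/saline” for “ip”, “ethanol/saline)” for “ethanol in saline)”, “4 and” for “4,”, “h;” for “h. Mean ± SEM,”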

[20] = tested on: Mus musculus; assay: Antiinflammatory activity in Swiss Webster mouse assessed as reduction in paw edema at 50 to 100 mg/kg, ip dosed 40 mins before CFA injection and measured 2 to 4 hrs post CFA stimulus; type: functional, organism-based; in short: as §4
[21] = tested on: Mus musculus; assay: Antinociceptive activity in Swiss Webster mouse assessed as inhibition of acetic acid-induced abdominal constrictions at 25 mg/kg, ip dosed 40 mins before acetic acid injection; type: functional, organism-based; set-up: dose 25 mg/kg; settings: Abdomen; in short: as §3
[22] = tested on: Mus musculus; assay: Antinociceptive activity in Swiss Webster mouse assessed as inhibition of formalin-induced early phase pain response at 50 to 100 mg/kg, ip dosed 40 mins before formalin injection; type: functional, organism-based; in short: as §5
[23] = tested on: Mus musculus; assay: Reduction in IL1-beta level in Swiss Webster mouse 100 mg/kg, ip dosed 40 mins before CFA injection and measured 3 hrs post CFA stimulus by ELISA method; type: functional, organism-based; set-up: dose 100 mg/kg; settings: at 100 mg/kg; in short: as §6

C[C@@H]1C[C@H]2[C@@H]3CCC4=CC(=O)C=C[C@]4(C)[C@@]3(F)[C@@H](O)C[C@]2(C)[C@@]1(O)C(=O)CO
inhibition [1]: Active | inhibition [2]: Active | inhibition [3]: Active | inhibition [4]: Active

C[C@]12C(=O)C=CC=C1[C@@H](O)C[C@@H]1[C@@H]2CC[C@@]2(O)C(=O)O[C@@]3(C)[C@H]4C[C@]5(C)[C@@H](CO[C@@]16O[C@]23[C@H]5C6=O)C(=O)O4 [PHYSALIN G]
inhibition [5]: Dose-dependent effect | inhibition [6]: inactive | inhibition [7]: inactive | Activity [8]: Non-toxic | Activity [9]: Active | Activity [10]: Active | Activity [11]: Non-toxic | inhibition [12]: Active | inhibition [13]: Active

C[C@]12C(=O)C=CCC1=CC[C@@H]1[C@@H]2CC[C@]2(O)C(=O)O[C@@]3(C)[C@H]4C[C@]5(C)[C@@H](CO[C@@]16O[C@@]32[C@H]5C6=O)C(=O)O4 [PHYSALIN B]
inhibition [5]: Dose-dependent effect | inhibition [14]: Active | inhibition [6]: inactive | inhibition [15]: Active | Activity [8]: Non-toxic | Activity [9]: Active | Activity [11]: Non-toxic

C[C@@]12C[C@H]3OC(=O)[C@@H]1CO[C@]14O[C@]5([C@H]2C1=O)[C@@](O)(CC[C@H]1[C@H]4C[C@H]2O[C@]24CC=CC(=O)[C@]14C)C(=O)O[C@@]35C [PHYSALIN F]
inhibition [16]: Active | Activity [8]: Non-toxic | Activity [9]: Active | inhibition [17]: Active | inhibition [18]: Active | Activity [10]: Active | Activity [11]: Non-toxic | inhibition [19]: inactive | inhibition [20]: Active | inhibition [21]: Active | inhibition [22]: Active | inhibition [23]: inactive
